# Hits are enriched below; roughly 5.8% of the tested compounds scored in any of these assays.
# p47phox inh = p47phox (human) inhibition; P14598; inhibition, % at 24.7 µM; 0.53% of 220,000 active; p47phox/p22phox peptide binding, fluorescence polarization, 2 h;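 active = inhibition above about 30%, limit read from the data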;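 note: 0% = p47phox with labelled peptide and 100% = labelled peptide alone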
# ROMK primary = modulators of human ROMK potassium channel; P48048; Tet-inducible ROMK, thallium flux fluorescence; actives lie on both sides; B-score at 10 µM; 2% of 130,000 active; AID 1918;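 active = signal ratio slope over the read window, or its plate-corrected B-score, at least 3 SD from the plate mean, either direction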;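 note: B-score of the F/F0 ratio slope over 7 to 12 s after thallium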
# RBBP9 inhibitor = blocks human serine hydrolase RBBP9; O75884; 0.2% of 220,000 active; AID 1515; inhibition, % at 7.94 µM; recombinant RBBP9, FP-Rh probe fluorescence polarization;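 active = inhibition above the campaign mean of all tested compounds plus 3 SD, cut at about 14% in these data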;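 note: plate controls were DMSO wells with RBBP9 for no effect and wells lacking RBBP9 protein for full effect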
# Target sequence (O75884 whole entry, looked up): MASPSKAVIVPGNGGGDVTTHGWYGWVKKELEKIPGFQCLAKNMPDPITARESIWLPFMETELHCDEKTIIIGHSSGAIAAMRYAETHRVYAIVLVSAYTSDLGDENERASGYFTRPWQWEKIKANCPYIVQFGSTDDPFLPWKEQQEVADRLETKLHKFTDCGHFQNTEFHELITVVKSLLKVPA
#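 Test system: recombinant human RBBP9; Timing: 30 min then 45 min, 25 °C; Detection: fluorescence polarization; Control set: RBBP9 with DMSO as uninhibited control, no-protein wells as full inhibition; Compound dosing: one concentration, 7.94 µM nominal, 0.794% DMSO; Probe or stimulus: FP-Rh activity-based probe, 375 nM before mixing.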
# WT yeast gro inh = growth inhibition of WT yeast, mitochondrial fusion screen | inhibition, % at 10 µM | mitochondrial fusion phenotypic screen, WT strain | AID 1362 | 2.1% of 190,000 active; in the data active = inhibition above about 58%; tested in S. cerevisiae
# 14-3-3 Bad inh = disrupts binding of bovine 14-3-3 zeta to phospho-Bad peptide. P63103. TR-FRET 14-3-3zeta/Dy647-pBad peptide displacement, 1 h. inhibition, % at 21.7 µM. 0.71% of 220,000 active. AID 781;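 active = inhibition above about 70%, limit read from the data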;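 note: 0% = full 14-3-3 plus peptide FRET controls and 100% = background without 14-3-3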
# Target sequence (P63103 whole entry, looked up): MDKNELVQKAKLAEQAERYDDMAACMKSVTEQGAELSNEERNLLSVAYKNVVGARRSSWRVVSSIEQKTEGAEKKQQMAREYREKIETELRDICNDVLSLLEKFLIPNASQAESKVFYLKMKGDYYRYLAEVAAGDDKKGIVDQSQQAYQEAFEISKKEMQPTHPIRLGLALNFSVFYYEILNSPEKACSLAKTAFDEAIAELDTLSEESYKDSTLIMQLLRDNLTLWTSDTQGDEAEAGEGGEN
# KCC2 mod = modulates chloride dependent transport by human KCC2; KCC2 cells, thallium flux FluoZin-2 fluorescence; AID 1456; 2.2% of 190,000 active; B-score of Tl+ flux slope (higher = more flux/activation; lower = inhibition) at 10 µM; Q9H2X9;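 active = thallium flux slope and its plate-corrected score both differing from the plate sample mean at a set confidence after two filtering rounds, in either direction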;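 note: slope of fluorescence scaled to starting intensity during 10 to 20 s after thallium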
# * hit, by the source's call; . = not tested or not shown.
SMILES,p47phox inh,ROMK primary,RBBP9 inhibitor,WT yeast gro inh,14-3-3 Bad inh,KCC2 mod
Cc1ccccc1NC1=C/C(=N\S(=O)(=O)c2cccs2)c2ccccc2C1=O,14,-1.2,-2,89*,7,-0.6
Cc1ccc(NC(=S)N(C)C)cc1C,-9,-0.032,-4,.,0,-0.43
CCCCCCSc1nc2c(c(=O)[nH]c(=O)n2C)n1C,8,.,-8,7,4,-0.31
CC(C)(C)c1ccc(NC(=O)COC(=O)c2ccc([N+](=O)[O-])s2)cc1,-6,0.45,0,92*,-7,-0.02
COc1ccc2c(=O)cc(-c3cccnc3)oc2c1OC,-8,.,7,.,-2,0.19
CC1CC(CCC(=O)NC(=S)Nc2ccc(S(N)(=O)=O)cc2)C(=O)O1 (centres undefined),-12,0.99,-3,-2,-1,1.5
Cc1cccc(C(=O)NC(C(=O)Nc2nc(-c3ccccn3)cs2)C(C)C)c1 (centres undefined),-2,-0.28,-7,72*,7,-0.98
O=C(O)c1ccc(-n2cccc2/C=N\NC(=O)c2cc3cc(Br)ccc3o2)cc1,-54,1.4,-8,.,80*,0.63
O=C(N/N=C/c1ccc([N+](=O)[O-])s1)c1ccccc1Br,10,.,-5,7,-5,0.9
COc1cccc(-c2nc(OC(C)C)c3ccccc3n2)c1,-18,.,-3,61*,-3,0.27
Cc1cc(NC(=O)COC(=O)c2ccccc2[N+](=O)[O-])no1,-3,1.1,-1,-4,-4,1.4
CSc1ccc(-c2nc(O)c3cnccn23)cc1,.,-0.29,-2,10,6,0.26
CC(=O)NC1C(OCc2ccccc2)OC2COC(c3ccccc3)OC2C1OCC(=O)O (centres undefined),-8,-0.02,-3,-12,9,.
COC(=O)Nc1snnc1C,-6,.,-7,63*,0,-0.48
Oc1c(N=NC(=S)Nc2ccccc2F)c2ccccc2n1Cc1cccc(Cl)c1,-12,-0.22,-5,-17,-14,3.6
CN(CC(=O)Nc1ccc(Cl)c(Cl)c1)C(=O)C12CC3CC(CC(C3)C1)C2,-17,-0.6,-7,76*,-1,-0.83
COc1ccccc1NCCC(=O)OCC(=O)NC1CCCCCC1,3,.,2,7,3,0.037
COc1cccc(C(=O)Nc2ccc(S(=O)(=O)Nc3cc(C)nc(C)n3)cc2)c1,2,0.99,-6,-10,1,0.19
Cn1c(C2=C(O)CN(Cc3ccccc3)C2=N)nc2ccccc21,-6,.,-9,.,1,-0.55
CN(C(=O)c1cccc(COc2ccc(Cl)cc2Cl)c1)c1ccccc1,-5,0.052,-2,77*,-10,-1.3
CCOc1cc(/C=C(\CC(=O)O)c2nc3ccccc3s2)ccc1OC,16,0.0097,-3,12,2,1.4
O=[N+]([O-])c1ccc(/C=C/C2=NN(c3ccccc3)C(c3ccco3)C2)cc1 (centres undefined),34*,-0.95,-14,28,5,0.54
Cc1cc(Nc2ccccc2)nc(-c2ccccc2O)n1,-18,.,-4,0,-11,0.44
COc1ccc(NC(=O)c2ccccn2)cc1,-5,.,7,18,10,.
C=C(C)COc1ccc(-c2n[nH]c(C)c2Oc2ccccc2OC)c(O)c1,-17,0.0042,-17,10,5,.
SMILES,p47phox inh,ROMK primary,RBBP9 inhibitor,WT yeast gro inh,14-3-3 Bad inh,KCC2 mod
Cc1ccc(C(=O)CC(=O)COc2ccc(Cl)cc2C)cc1,-5,.,2,4,-15,17*
Cc1ccc(-c2ccc(C(=O)O)[nH]2)cc1,-18,0.3,12,-16,-9,.
O=S(=O)(Nc1ccncc1Cl)c1cc(Cl)ccc1Cl,-7,.,10,.,2,0.088
CCN(CC)C(=O)CC(c1ccc(F)cc1)c1ccc(OC(C)C)cc1 (centres undefined),-2,.,-4,11,-3,-1.3
CCOC(=O)CSc1ncnc2c1cnn2-c1ccc(Cl)cc1,-2,1.1,-11,-30,85*,.
COc1ccc(C)cc1NC(=O)C(NC(=O)c1cc(OC)c(OC)c(OC)c1)C(C)C (centres undefined),17,0.026,4,9,-2,1.2
COc1ccc(-c2nnc(NC(=O)CSc3ccc(Cl)cc3)s2)cc1OC,41*,.,9,-7,18,0.54
O=C(NCCc1ccc(Cl)cc1)c1ncn[nH]1,-9,-0.095,-3,91*,7,.
CC(=O)CSc1ncnc2sc3c(c12)CCC(C)C3 (centres undefined),-6,0.75,-6,12,-7,121*
CCOC(=O)C1=C(C)NC(SC(C)=O)=NC1c1ccc(OC(C)=O)c(OC)c1 (centres undefined),-12,-0.34,4,76*,8,-0.05
O=C(Nc1ccc2c(c1)OCO2)c1cnn2c(C(F)(F)F)cc(-c3ccco3)nc12,-11,0.33,0,10,-11,.
NC1=NS(=O)(=O)NC1c1ccc(F)cc1 (centres undefined),3,-0.79,0,-11,2,0.068
COC(=O)c1ccccc1NC(=O)N[C@@H](C)C(=O)OC,-5,.,1,-8,-1,.
COc1ccc(NC(=S)NNC(=O)COc2ccc(Cl)cc2Cl)cc1,-12,.,-2,69*,-2,3.7
CCCCC(=O)Nc1nn(CC(C)C)c2nc3ccccc3cc12,-16,.,-9,-2,82*,-0.59
COc1ccc(S(=O)(=O)N2CCCCCC2)cc1C(=O)OCc1c(C)noc1C,23,-6.7*,-1,97*,4,-0.3
O=C1/C(=C/c2cccnc2)Sc2ccccc21,-40,-4.5*,1,4,-10,0.39
Cc1ccc(NC(=O)C(OC(=O)c2ccc(O)cc2)c2ccccc2)cc1Cl (centres undefined),-33,0.32,-30,89*,11,-0.44
O=C(NNC(=O)C1CCN(Cc2ccccc2)CC1)c1cccs1,5,-0.31,-13,0,73*,-0.72
Cc1cc(C)n(-c2nc(C)nc3c2cnn3-c2ccccc2)n1,2,.,-4,65*,-5,.
CC1CCCC(NC(=O)CSc2ccc(F)cc2)C1C (centres undefined),3,0.013,-2,-9,-4,-0.39
C=CCn1c(SCc2csc(-c3ccc(C)cc3)n2)nnc1-c1ccccc1OC,-15,.,0,81*,-16,-2.4

# Assay outcomes from PubChem.
